Published values gathered from unrelated publications.
Lines come from different studies, so protocols differ.
Target: RAC-alpha serine/threonine-protein kinase (AKT1, Homo sapiens, UniProt P31749)

COc1cc2ncnc(Nc3ccc(Oc4ccccc4)cc3C)c2cc1OC
inhibition (enzyme activity; inhibitor; 1 µM): 0%

FC(F)(F)Oc1cccc(-c2cnc3ccc(-c4ccncc4)nn23)c1
activity vs control (enzyme activity; inhibitor; radiometric; 5 µM): 104%

O=C(Nc1cnn(-c2csc(C(=O)NC3COC3)c2)c1)Nc1ccccc1Cl
remaining activity (enzyme activity; inhibitor; 5 µM): 95.4%

Cn1cncc1C1=CN(c2ncnc3[nH]cnc23)CCS1
inhibition (enzyme activity; inhibitor; radiometric; 50 nM): 25.1%

Nc1c(C(=O)NCc2ccc(C(=O)NCCCC3CCCCC3)cc2)cnn1-c1ccccc1
remaining binding (cell-free assay; competition with immobilised ligand; 0.1 µM): 100%

Oc1ccc(-c2nc(-c3ccncc3)c(-c3ccc(F)cc3)[nH]2)cc1
remaining signal (cell-free assay; 0.5 µM): 101%

CCCS(=O)(=O)Nc1ccc(F)c(C(=O)c2c[nH]c3ncc(-c4ccc(Cl)cc4)cc23)c1F
inhibition (enzyme activity; inhibitor; 1 µM): < 20%

Cn1c(=O)n(-c2ccc(C(C)(C)C#N)cc2)c2c3cc(-c4cnc5ccccc5c4)ccc3ncc21
remaining activity (enzyme activity; inhibitor; 10 µM): 126%

CN(C)C1CCN(CC#Cc2nn(C3CCCC3)c3nc(NCc4ccccc4)ncc23)C1 (stereo not shown)
inhibition (enzyme activity; inhibitor; FRET; 0.1 µM): 4%

CC(C)(O)[C@H]1CC[C@H](Nc2ccc3ncc(-c4cccc(C(F)(F)F)c4)n3n2)CC1
remaining activity (enzyme activity; inhibitor; 1 µM): 93.2%

CNC(=O)Nc1ccc2c(c1)CC[C@@]21OC(=O)N(CC(=O)N(Cc2ccc(F)cc2)[C@@H](C)C(F)(F)F)C1=O
remaining binding (cell-free assay; competition with immobilised ligand; 1 µM): 91%

CCOc1cc(-c2nncn2C)ccc1Nc1ncc2cc(C)nc(NCC(C)(C)C)c2n1
inhibition (enzyme activity; inhibitor; FRET; 1 µM): < 15%

Cc1ccc(Nc2nccc(N(C)c3ccc4c(C)n(C)nc4c3)n2)cc1S(N)(=O)=O
inhibition (enzyme activity; inhibitor; 0.3 µM): -7%

FC(F)c1nc2ccccc2n1-c1nc(N2CCOCC2)nc(N2CCOCC2)n1
remaining activity (enzyme activity; inhibitor; 10 µM): 123%

Nc1nc(Nc2ccccc2)sc1C(=O)c1c(F)cccc1F
remaining activity (enzyme activity; inhibitor; 10 µM): 84%

Nc1ncnc2occ(-c3ccc(NC(=O)Nc4cc(C(F)(F)F)ccc4F)cc3)c12
remaining signal (cell-free assay; inhibitor; 20 µM): 100%

COCCOc1nc(-c2ccc(Cl)nc2)nc2c1CN(C(=O)c1ncn3ccccc13)CC2
remaining binding (cell-free assay; competition with immobilised ligand; 0.1 µM): 82%

COc1cc(Nc2cnc(C#N)c(O[C@H](C)CN(C)C)n2)ncc1-c1cnn(C)c1
remaining activity (enzyme activity; inhibitor; radiometric; 10 µM): 87%

CN(C)C(=O)Cn1cc(-c2nc([C@@](C)(c3ccc(-c4cnc(N)nc4)cc3)C3CC3)no2)cn1
remaining binding (cell-free assay; competition with immobilised ligand; 1 µM): 94%

Cc1cc(NC(=O)c2cccc3cc(-c4cccc5[nH]nc(N)c45)ccc23)ccc1F
activity vs control (enzyme activity; inhibitor; 0.1 µM): 107%

Nc1nc(Nc2ccc(S(N)(=O)=O)cc2)nn1C(=O)c1c(F)cccc1F
remaining signal (cell-free assay; 0.5 µM): 120%

COc1ccc2c(c1)O[C@@H](c1ccc(OC)c(OC)c1)C[C@H]2NC(=O)C1(c2ccc3c(c2)OC(F)(F)O3)CC1
remaining binding (cell-free assay; competition with immobilised ligand; 1 µM): 100%

C[C@@H]1CCN(C(=O)CC#N)C[C@@H]1N(C)c1ncnc2[nH]ccc12
remaining signal (cell-free assay; inhibitor; 0.5 µM): 90.3%

CS(=O)(=O)Nc1cccc(-c2csc(NC(=O)CSc3nc4nccnc4c(=O)n3CCc3ccccc3)n2)c1
inhibition (enzyme activity; inhibitor; 10 µM): 1%

Cc1sc(C(=O)NC2COC2)cc1-n1cc(NC(=O)Nc2c(F)cccc2Cl)cn1
remaining activity (enzyme activity; inhibitor; 10 µM): 105%

COc1cc(/C=C/C(=O)CC(=O)/C=C/c2ccc(O)c(OC)c2)ccc1O
activity vs control (enzyme activity; inhibitor; 1 µM): 102%

CNC(=O)c1cc(Oc2ccc(NC(=O)Nc3ccc(Cl)c(C(F)(F)F)c3)cc2)ccn1
inhibition (enzyme activity; inhibitor; 10 µM): -3%

Cn1cnc(Br)c1C1=CN(c2ncnc3[nH]cnc23)CCS1
inhibition (enzyme activity; inhibitor; radiometric; 2 µM): 84.3%

Oc1cccc(-c2nc(N3CCOCC3)c3oc4ncccc4c3n2)c1
remaining signal (cell-free assay; 0.5 µM): 95.3%

CNc1cccc2cc(C(=O)Nc3ccc(C(=O)O)cc3)c(=O)[nH]c12
inhibition (enzyme activity; inhibitor; 10 µM): 2.2%

CN1CC(Oc2cnc(C#N)cc2-c2ccn3nc(NC(=O)C4CC4)cc3c2)C1
inhibition (enzyme activity; inhibitor; 1 µM): -4%

O=C1CCc2cc(Nc3cc(OC4CCOCC4)c([N+](=O)[O-])cc3Cl)ccc2N1
remaining binding (cell-free assay; competition with immobilised ligand; 1 µM): 98%

Cc1ccc(C(=O)Nc2ccc(CN3CCN(C)CC3)c(C(F)(F)F)c2)cc1C#Cc1cnc2cccnn12
remaining activity (enzyme activity; inhibitor; 23.5 nM): 65%

Cc1nc(C2CCN(C(=O)c3ccc(OC(F)(F)F)cc3N)CC2)c2ncc(N3CCN(C)CC3)cc2n1
remaining binding (cell-free assay; competition with immobilised ligand; 1 µM): 100%

Nc1nc(NC2CCCCC2)sc1C(=O)c1ccccc1
remaining activity (enzyme activity; inhibitor; 10 µM): 85%

CCc1ccccc1C(=O)Nc1n[nH]c2c(C)c(F)c(C3C(C#N)=C(C)N(C)C(C)=C3C#N)cc12
remaining binding (cell-free assay; competition with immobilised ligand; 1 µM): 75%

CCN(CC)c1ccc(C2=NNC(=O)CC2C)cc1[N+](=O)[O-] (stereo not shown)
remaining activity (enzyme activity; inhibitor; 10 µM): 81%
